From BindingDB's records for doi:10.1016/j.bmc.2014.09.025 (Johns Hopkins University, 2014)

Biological target: T1, Mas-related G-protein coupled receptor member X1 (Mus musculus, UniProt Q8CIP3)
T1 sequence (Q8CIP3 whole entry): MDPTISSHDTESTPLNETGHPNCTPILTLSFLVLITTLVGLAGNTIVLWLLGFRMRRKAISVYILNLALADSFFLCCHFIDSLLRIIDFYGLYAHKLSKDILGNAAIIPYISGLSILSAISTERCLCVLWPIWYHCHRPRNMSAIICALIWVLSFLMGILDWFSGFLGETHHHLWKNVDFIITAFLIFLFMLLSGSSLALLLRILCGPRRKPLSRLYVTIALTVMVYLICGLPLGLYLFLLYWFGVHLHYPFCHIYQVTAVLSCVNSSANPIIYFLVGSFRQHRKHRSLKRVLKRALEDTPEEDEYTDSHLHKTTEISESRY
Experiment: Agonist activity at mouse MrgC11 transfected in HEK293 cells by FLIPR assay
Outline: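 Rodent Mrg receptors were transiently transfected into HEK293 or KNRK cells, which were plated at 25,000 cells/well and imaged 2 days later. Cells were loaded with 2 μM Fluo 4AM and 1% Trypan Red in HBSS for 50 min at 37°C, then held 10 min at room temperature.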

EC50: 31.6 µM
SMILES: N=C(N)Nc1cccc(C(N)C(=O)N[C@@H](Cc2ccccc2)C(N)=O)c1 (stereo partly specified)
